ChEMBL document CHEMBL2034936, “Discovery and extensive in vitro evaluations of NK-HDAC-1: a chiral histone deacetylase inhibitor as a promising lead” (J Med Chem, 2012)
Calls of active or inactive are those of the source. The calls are words filed in the database; no cut-off is given here.

Assays:
[1] = Lipophilicity, log D of the compound in pH 7.4 PBS buffer; type: physicochemical
NCI-H460 = test: Growth inhibition of human NCI-H460 cells after 72 hrs by MTS assay; type: functional; conditions: NCI-H460, 72 h
HT-29 = test: Growth inhibition of human HT-29 cells after 72 hrs by MTS assay; type: functional; conditions: HT-29, 72 h
[2] = Solubility in neutral water; type: physicochemical
SNB-75 = test: Growth inhibition of human SNB75 cells after 72 hrs by MTS assay; type: functional; conditions: SNB-75, 72 h
HCT-116 = test: Growth inhibition of human HCT116 cells after 72 hrs by MTS assay; type: functional; conditions: HCT-116, 72 h
Cytochrome P450 3A4 = Cytochrome P450 3A4 (Homo sapiens, UniProt P08684); test: Inhibition of human CYP3A4; type: ADME
NCI-H322M = test: Growth inhibition of human NCI-H322M cells after 72 hrs by MTS assay; type: functional
OVCAR-5 = test: Growth inhibition of human OVCAR5 cells after 72 hrs by MTS assay; type: functional; conditions: OVCAR-5, 72 h
[3] = Half life in mouse liver microsomes; type: ADME, Microsome
CCRF-CEM = test: Growth inhibition of human CCRF-CEM cells after 72 hrs by MTS assay; type: functional
UACC-62 = test: Growth inhibition of human UACC62 cells after 72 hrs by MTS assay; type: functional; conditions: UACC-62, 72 h
MOLT-4 = test: Growth inhibition of human MOLT4 cells after 72 hrs by MTS assay; type: functional; conditions: MOLT-4, 72 h
[4] = Half life in mouse plasma; type: ADME, cell-free
[5] = Apparent permeability from basolateral to apical side in human Caco2 cells at 10 uM; type: ADME, cell-based; conditions: Caco-2
Method in brief: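 Caco-2 monolayers, test compound at 10 μM. Apparent permeability measured in both directions, apical to basolateral and basolateral to apical. Efflux ratio = P_app B to A / P_app A to B. Run by a contract lab following published methods. Mean of three independent triplicate experiments.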

COLO 205 [6] = test: Growth inhibition of human COLO205 cells after 72 hrs by MTS assay; type: functional; conditions: COLO 205, 72 h
DU-145 = test: cells; type: functional; conditions: Homo sapiens, DU-145, 72 h
HL-60(TB) = test: cells; type: functional; conditions: Homo sapiens, HL-60, 72 h
EKVX = test: cells; type: functional; conditions: Homo sapiens, 72 h
Malme-3M = test: cells; type: functional; conditions: Homo sapiens, 72 h
UACC-257 = test: cells; type: functional; conditions: Homo sapiens, UACC-257, 72 h
MDA-MB-435 = test: cells; type: functional; conditions: Homo sapiens, MDA-MB-435, 72 h
cells [7] = type: functional; conditions: Homo sapiens, Hs-578T, 72 h
RXF 393 = test: cells; type: functional; conditions: Homo sapiens, RXF 393, 72 h
T47D = test: cells; type: functional; conditions: Homo sapiens, 72 h
MDA-MB-231 [8] = test: cells; type: functional; conditions: Homo sapiens, MDA-MB-231, 72 h
UO-31 = test: cells; type: functional; conditions: Homo sapiens, UO-31, 72 h
SNB-19 = test: cells; type: functional; conditions: Homo sapiens, SNB-19, 72 h
SF-268 = test: cells; type: functional; conditions: Homo sapiens, SF-268, 72 h
LOX IMVI = test: cells; type: functional; conditions: Homo sapiens, 72 h
U-251 = test: cells; type: functional; conditions: Homo sapiens, U-251, 72 h
cells [9] = type: functional; conditions: Homo sapiens, NCI/ADR-RES, 72 h
NCI-H226 = test: cells; type: functional; conditions: Homo sapiens, NCI-H226, 72 h
ACHN = test: cells; type: functional; conditions: Homo sapiens, 72 h
HOP-92 = test: cells; type: functional; conditions: Homo sapiens, HOP-92, 72 h
PC-3 [10] = test: cells; type: functional; conditions: Homo sapiens, PC-3, 72 h
OVCAR-8 = test: cells; type: functional; conditions: Homo sapiens, OVCAR-8, 72 h
HCT-15 = test: cells; type: functional; conditions: Homo sapiens, HCT-15, 72 h
TK-10 = test: cells; type: functional; conditions: Homo sapiens, TK-10, 72 h
SK-OV-3 = test: cells; type: functional; conditions: Homo sapiens, SK-OV-3, 72 h
Histone deacetylase = test: Inhibition of HDAC in human HeLa cell nuclear extracts using Ac-Arg-Gly-Lys(Ac)-AMC substrate by fluorimetry; type: protein assay
KM12 = test: cells; type: functional; conditions: Homo sapiens, KM12, 72 h
A498 = test: cells; type: functional; conditions: Homo sapiens, A498, 72 h
NCI-H522 = test: cells; type: functional; conditions: Homo sapiens, NCI-H522, 72 h
SW-620 [11] = test: cells; type: functional; conditions: Homo sapiens, SW-620, 72 h
MCF7 = test: cells; type: functional; conditions: Homo sapiens, MCF7, 48 h
SN12C = test: cells; type: functional; conditions: Homo sapiens, 72 h
786-0 = test: cells; type: functional; conditions: Homo sapiens, 786-0, 72 h
BT-549 = test: cells; type: functional; conditions: Homo sapiens, BT-549, 72 h
SK-MEL-5 = test: cells; type: functional; conditions: Homo sapiens, SK-MEL-5, 72 h
SF-539 = test: cells; type: functional; conditions: Homo sapiens, SF-539, 72 h
A549 [12] = test: cells; type: functional; conditions: Homo sapiens, A549, 72 h
SR = test: Growth inhibition of human SR cells after 72 hrs by MTS assay; type: functional
OVCAR-4 = test: cells; type: functional; conditions: Homo sapiens, OVCAR-4, 72 h
M14 = test: cells; type: functional; conditions: Homo sapiens, M14, 72 h
SK-MEL-2 = test: cells; type: functional; conditions: Homo sapiens, SK-MEL-2, 72 h
OVCAR-3 [13] = test: cells; type: functional; conditions: Homo sapiens, OVCAR-3, 72 h
K562 [14] = test: cells; type: functional; conditions: Homo sapiens, K562, 72 h
NCI-H23 = test: cells; type: functional; conditions: Homo sapiens, NCI-H23, 72 h
MDA-MB-468 = test: cells; type: functional; conditions: Homo sapiens, MDA-MB-468, 72 h
IGROV-1 = test: cells; type: functional; conditions: Homo sapiens, IGROV-1, 72 h
SK-MEL-28 = test: cells; type: functional; conditions: Homo sapiens, SK-MEL-28, 72 h
SF-295 = test: cells; type: functional; conditions: Homo sapiens, SF-295, 72 h
MDA-MB-231 [15] = test: cells; type: functional; conditions: Homo sapiens, MDA-MB-231, 72 h; remark: listed apart in the source
A549 [16] = test: cells; type: functional; conditions: Homo sapiens, A549, 72 h; remark: listed apart in the source
HepG2 = test: cells; type: functional; conditions: Homo sapiens, HepG2, 72 h
OVCAR-3 [17] = test: cells; type: functional; conditions: Homo sapiens, OVCAR-3, 72 h; remark: listed apart in the source
K562 [18] = test: cells; type: functional; conditions: Homo sapiens, K562, 72 h; remark: listed apart in the source
PC-3 [19] = test: cells; type: functional; conditions: Homo sapiens, PC-3, 72 h; remark: listed apart in the source
SW-620 [20] = test: cells; type: functional; conditions: Homo sapiens, SW-620, 72 h; remark: listed apart in the source
COLO 205 [21] = test: cells; type: functional; conditions: Homo sapiens, COLO 205, 72 h
[22] = target: Histone deacetylase (Homo sapiens) (UniProt Q13547+O15379+Q9UBN7+Q92769+Q9UQL6+Q8WUI4+Q9BY41+Q96DB2+P56524+Q9UKV0+Q969S8); test: Inhibition of HDAC in human MDA-MB-231 cells assessed as stimulation of histone H3 acetylation at 5 uM incubated for 24 hrs by Western blot; type: cell-based
Method in brief: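 MDA-MB-231 cells in 35-mm dishes, dosed 24 h at graded concentrations, then trypsinized and PBS-washed. Lysed in RIPA (50 mM Tris-HCl pH 7.5, protease and phosphatase inhibitors) for 30 min at 4 °C, then cleared at 12,000g. Lysate, 60 μg protein by BCA, run on SDS-PAGE and PVDF. Blotted with anti-acetyl-histone H3 and HRP anti-rabbit, read by ECL.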

Sequence of Cytochrome P450 3A4 (P08684 whole entry): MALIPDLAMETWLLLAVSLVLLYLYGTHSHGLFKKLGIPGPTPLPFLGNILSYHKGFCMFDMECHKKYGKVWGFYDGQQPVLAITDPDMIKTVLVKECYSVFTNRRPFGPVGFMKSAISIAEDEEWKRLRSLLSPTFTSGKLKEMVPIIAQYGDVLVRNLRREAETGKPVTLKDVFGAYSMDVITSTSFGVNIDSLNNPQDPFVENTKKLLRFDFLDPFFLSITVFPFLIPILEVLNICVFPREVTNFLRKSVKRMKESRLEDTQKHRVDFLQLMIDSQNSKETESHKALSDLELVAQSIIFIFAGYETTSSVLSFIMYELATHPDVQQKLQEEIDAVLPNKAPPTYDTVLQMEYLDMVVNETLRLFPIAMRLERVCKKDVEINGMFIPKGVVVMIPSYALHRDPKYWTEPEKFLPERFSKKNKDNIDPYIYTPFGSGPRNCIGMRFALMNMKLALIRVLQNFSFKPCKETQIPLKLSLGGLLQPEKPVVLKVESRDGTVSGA

O=C(CCCCCCC(=O)Nc1ccccc1)NO [VORINOSTAT]
logD [1]: 1
GI50 (NCI-H460): 790 nM
GI50 (HT-29): 790 nM
solubility [2]: > 170 µg/mL
GI50 (SNB-75): 790 nM
GI50 (HCT-116): 400 nM
INH (Cytochrome P450 3A4): 24.8 µM
GI50 (NCI-H322M): 790 nM
GI50 (OVCAR-5): 790 nM
half-life [3]: 1.37 h
GI50 (CCRF-CEM): 800 nM
GI50 (UACC-62): 400 nM
GI50 (MOLT-4): 400 nM
half-life [4]: 3.3 h
Papp B→A at 10 µM [5]: 1.7 ×10⁻⁶ cm/s
GI50 (COLO 205 [6]): 790 nM

CC(C)[C@H](c1nc2ccccc2o1)n1cc(/C=C/C(=O)NO)nn1
GI50 (DU-145): 350 nM
GI50 (HL-60(TB)): 280 nM
GI50 (NCI-H460): 390 nM
GI50 (EKVX): 680 nM
GI50 (HT-29): 220 nM
GI50 (Malme-3M): 63 nM
GI50 (UACC-257): 230 nM
GI50 (MDA-MB-435): 240 nM
GI50 (cells [7]): 1300 nM
GI50 (RXF 393): 350 nM
GI50 (T47D): 500 nM
GI50 (MDA-MB-231 [8]): 910 nM
GI50 (UO-31): 230 nM
GI50 (SNB-19): 850 nM
GI50 (SF-268): 630 nM
GI50 (LOX IMVI): 160 nM
GI50 (U-251): 340 nM
GI50 (cells [9]): 95 nM
GI50 (SNB-75): 410 nM
GI50 (NCI-H226): 1300 nM
GI50 (ACHN): 470 nM
GI50 (HOP-92): 70 nM
GI50 (HCT-116): 180 nM
GI50 (PC-3 [10]): 280 nM
GI50 (OVCAR-8): 240 nM
GI50 (NCI-H322M): 250 nM
GI50 (HCT-15): 960 nM
GI50 (TK-10): 160 nM
GI50 (SK-OV-3): 260 nM
IC50 (Histone deacetylase): 31 nM
GI50 (KM12): 410 nM
GI50 (A498): 260 nM
GI50 (NCI-H522): 130 nM
GI50 (SW-620 [11]): 290 nM
GI50 (MCF7): 450 nM
GI50 (SN12C): 790 nM
GI50 (OVCAR-5): 400 nM
GI50 (786-0): 340 nM
GI50 (BT-549): 280 nM
GI50 (SK-MEL-5): 250 nM
GI50 (SF-539): 750 nM
GI50 (A549 [12]): 300 nM
GI50 (SR): 350 nM
GI50 (OVCAR-4): 2800 nM
GI50 (CCRF-CEM): 350 nM
GI50 (M14): 410 nM
GI50 (UACC-62): 400 nM
GI50 (SK-MEL-2): 350 nM
GI50 (OVCAR-3 [13]): 470 nM
GI50 (K562 [14]): 280 nM
GI50 (MOLT-4): 300 nM
GI50 (NCI-H23): 350 nM
GI50 (MDA-MB-468): 250 nM
GI50 (IGROV-1): 190 nM
GI50 (SK-MEL-28): 520 nM
GI50 (SF-295): 310 nM
GI50 (COLO 205 [6]): 250 nM

CCC(C)C(c1nc2ccccc2o1)n1cc(/C=C/C(=O)NO)nn1 (racemic)
GI50 (MDA-MB-231 [15]): 190 nM
GI50 (A549 [16]): 520 nM
IC50 (Histone deacetylase): 4 nM
GI50 (HepG2): 1700 nM

O=C(O)CCC(c1nc2ccccc2o1)n1cc(/C=C/C(=O)NO)nn1 (racemic)
GI50 (MDA-MB-231 [15]): > 20000 nM
GI50 (A549 [16]): > 20000 nM
IC50 (Histone deacetylase): 333 nM
GI50 (HepG2): > 20000 nM

O=C(/C=C/c1cn(Cc2nc3ccccc3o2)nn1)NO
GI50 (MDA-MB-231 [15]): 1400 nM
GI50 (A549 [16]): 4700 nM
GI50 (OVCAR-3 [17]): 1900 nM
GI50 (K562 [18]): 720 nM
GI50 (PC-3 [19]): 1600 nM
IC50 (Histone deacetylase): 105 nM
GI50 (SW-620 [20]): 1200 nM
GI50 (HepG2): 6100 nM
GI50 (COLO 205 [21]): 1100 nM
histone H3 acetylation activity (active/not active) [22]: Active

NC(=O)CCC(c1nc2ccccc2o1)n1cc(/C=C/C(=O)NO)nn1 (racemic)
GI50 (MDA-MB-231 [15]): 9500 nM
GI50 (A549 [16]): 21800 nM
IC50 (Histone deacetylase): 49 nM
GI50 (HepG2): 14000 nM

O=C(O)CC(c1nc2ccccc2o1)n1cc(/C=C/C(=O)NO)nn1 (racemic)
GI50 (MDA-MB-231 [15]): > 20000 nM
GI50 (A549 [16]): > 20000 nM
IC50 (Histone deacetylase): 140 nM
GI50 (HepG2): > 20000 nM
